Measurements collected from several papers.
Lines come from different studies, so protocols differ.

COc1cc(C2C3=C(COC3=O)N(CCO)c3cc4c(cc32)CCC4)cc(OC)c1OC (centres unmarked) — IC50 (SUM159; cell growth or viability, ATP luminescence; 48 h): 0.24 µM
C/C=C1\NC(=O)[C@H]2CSSCC/C=C/[C@H](CC(=O)N[C@H](C(C)C)C(=O)N2)OC(=O)[C@H](C(C)C)NC1=O — IC50 (MP46; cell growth or viability, ATP luminescence; 72 h): 0.00127 µM
N#Cc1ccc(-c2cc(COc3cc(=O)oc4ccccc34)on2)cc1 — IC50 (CAPAN-1; cell growth or viability, MTS; 72 h): > 100 µM
COC(=O)Nc1nc2ccc(C(=O)c3cccs3)cc2[nH]1 — IC50 (HepaRG; reactive oxygen species, inhibitor; 16 h): 9.61 µM
COc1cc([C@@H]2c3cc4c(cc3[C@H](O)[C@H]3COC(=O)[C@H]23)OCO4)cc(OC)c1OC — IC50 (MP46; cell growth or viability, ATP luminescence; 72 h): 0.00656 µM
Cc1cccc(C)c1NC(=O)CN1CCCC1=O — IC50 (HepaRG; reactive oxygen species, inhibitor; 16 h): 5.93 µM
c1ccc(-c2cc(CNc3cccc4cccnc34)on2)nc1 — IC50 (CAPAN-1; cell growth or viability, MTS; 72 h): 13.1 µM
COc1cccc2c1C(=O)c1c(O)c3c(c(O)c1C2=O)C[C@@](O)(C(=O)CO)C[C@@H]3O[C@H]1C[C@H](N)[C@H](O)[C@H](C)O1 — IC50 (SW-620; cell growth or viability, MTT; 72 h): 0.3 µM
FC(F)(F)c1cc(OCc2cc(-c3ccc(Cl)cc3Cl)no2)c2ccccc2n1 — IC50 (CAPAN-1; cell growth or viability, MTS; 72 h): > 100 µM
CCOc1ccc(Nc2c3c(nc4ccccc24)CCC3)cc1 — IC50 (THP-1; cell growth or viability; 72 h): 18.6 µM
COc1ccc(Nc2ncnc3c2ncn3Cc2ccc(C(=O)NO)cc2)cc1 — IC50 (THP-1; cell growth or viability, MTT; 72 h): 0.42 µM
CCNC(=O)c1cc2c(-c3cc(C(C)(C)O)ccc3Oc3c(C)cc(F)cc3C)cn(C)c(=O)c2[nH]1 — IC50 (MP46; cell growth or viability, ATP luminescence; 72 h): 56600 µM
FC(F)(F)c1cc(OCc2cc(-c3ccccn3)no2)c2ccccc2n1 — IC50 (CAPAN-1; cell growth or viability, MTS; 72 h): > 100 µM
CSC(=O)c1cccc2nnsc12 — IC50 (HepaRG; reactive oxygen species, inhibitor; 16 h): 10.7 µM
O=C(NO)c1ccc(Cn2cnc3c(Nc4ccc(F)c(Cl)c4)ncnc32)cc1 — IC50 (THP-1; cell growth or viability, MTT; 72 h): 1.61 µM
CC(C)C[C@H](NC(=O)[C@H](Cc1ccccc1)NC(=O)c1cnccn1)B(O)O — IC50 (MP46; cell growth or viability, ATP luminescence; 72 h): 0.00352 µM
Nc1ccccc1NC(=O)c1ccc(Cn2cnc3c(Nc4ccc(Br)cc4F)ncnc32)cc1 — IC50 (THP-1; cell growth or viability, MTT; 72 h): 0.41 µM
COc1ccc(C[C@H](N)C(=O)N[C@H]2[C@@H](O)[C@H](n3cnc4c(N(C)C)ncnc43)O[C@@H]2CO)cc1 — IC50 (THP-1; cell growth or viability; 72 h): 2.03 µM
O=C(CSc1nc2ccccc2s1)N/N=C/c1ccc(OCC(=O)Nc2cccc(Cl)c2)cc1 — IC50 (CAPAN-1; cell growth or viability, MTS; 72 h): 18.2 µM
COc1ccc(-c2nc(N3CCOCC3)c3sc(CN(C)c4ncc(C(=O)NO)cn4)cc3n2)cn1 — IC50 (MP46; cell growth or viability, ATP luminescence; 72 h): 0.00928 µM
O=c1cc(OCc2cc(-c3ccccc3)no2)c2ccccc2o1 — IC50 (CAPAN-1; cell growth or viability, MTS; 72 h): > 100 µM
COc1cc([C@@H]2c3cc4c(cc3[C@@H](O[C@@H]3O[C@@H]5CO[C@@H](C)O[C@H]5[C@H](O)[C@H]3O)[C@H]3COC(=O)[C@H]23)OCO4)cc(OC)c1O — IC50 (CAPAN-1; cell growth or viability, MTS; 72 h): 0.24 µM
CC1(P2(=O)CCCCC2)C=CCC=C1 — IC50 (SW-620; cell growth or viability, MTT; 72 h): > 100 µM
CCS(=O)(=O)Nc1ccc(Oc2ccc(F)cc2F)c(-c2cn(C)c(=O)c3[nH]ccc23)c1 — IC50 (MP46; cell growth or viability, ATP luminescence; 72 h): 0.0892 µM
CC1(P2(=O)CCCCC2)CCCCC1 — IC50 (SW-620; cell growth or viability, MTT; 72 h): > 100 µM
O=C(CSc1nc2ccccc2s1)N/N=C/c1ccc(OCC(=O)Nc2cccc([N+](=O)[O-])c2)cc1 — IC50 (CAPAN-1; cell growth or viability, MTS; 72 h): 4.25 µM
FC(F)(F)c1ccc(-c2cc(COc3cc(C(F)(F)F)nc4ccccc34)on2)cc1 — IC50 (CAPAN-1; cell growth or viability, MTS; 72 h): > 100 µM
Nc1ccccc1NC(=O)c1ccc(Cn2cnc3c(Nc4ccc(Cl)cc4)ncnc32)cc1 — IC50 (THP-1; cell growth or viability, MTT; 72 h): 0.48 µM
O=c1cc(OCc2cc(-c3ccc(Cl)cc3Cl)no2)c2ccccc2o1 — IC50 (CAPAN-1; cell growth or viability, MTS; 72 h): 80.1 µM
Cc1cc2c(C(N)=O)cccc2n1-c1nc2c(c(NCc3ccccc3)n1)CCCN2 — IC50 (SW-620; cell growth or viability; 72 h): 0.6 µM
c1ccc(-c2cc(CNc3cccc4cccnc34)on2)cc1 — IC50 (CAPAN-1; cell growth or viability, MTS; 72 h): 11.4 µM
O=[N+]([O-])c1ccc(Sc2cccc[n+]2[O-])c2nonc12 — IC50 (MP46; cell growth or viability, ATP luminescence; 72 h): 2.79 µM
